Test results from ChEMBL document CHEMBL3763122, “Synthesis, vasorelaxant activity and 2D-QSAR study of some novel pyridazine derivatives” (Eur J Med Chem, 2016).
Where a name gives a salt, the structure may show the parent alone.

Test: Vasorelaxant activity in Wistar rat thoracic aortic ring precontracted with norepinephrine hydrochloride
Type: functional
Conditions: Thoracic aorta
In short: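 Isolated rat thoracic aortic rings held at 2 g resting tension for 2 h. Contraction to norepinephrine hydrochloride (10^-6 M) measured before and after exposure to increasing concentrations of compound. Compounds dissolved in DMSO as a 0.01 M stock. DMSO-alone controls run at matching concentrations. Doxazosin mesylate served as reference standard.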

SMILES | IC50
COc1ccccc1-c1ccc(-n2ccnc2)nn1 | 205 µM
COc1ccc(/C=N/Nc2ccc(-c3ccc(Cl)cc3)nn2)c(OC)c1 | 205 µM
N#Cc1cnn(-c2ccc(-c3ccc(Cl)cc3)nn2)c1N | 310 µM
COc1ccccc1-c1ccc(N2CCCC2)nn1 | 284 µM
COc1ccccc1-c1ccc(NN)nn1 | 279 µM
CCOC(=O)c1cnn(-c2ccc(-c3ccccc3OC)nn2)c1N | 225 µM
COc1ccc(/C=N/Nc2ccc(-c3ccccc3OC)nn2)cc1 | 200 µM
COc1ccc(-c2ccc(-n3ccnc3)nn2)cc1 | 259 µM
N#Cc1cnn(-c2ccc(-c3ccccc3)nn2)c1N | 287 µM
c1ccc(-c2ccc(N3CCCC3)nn2)cc1 | 235 µM
COc1ccccc1-c1ccc(-n2nc(C)cc2C)nn1 | 299 µM
Clc1ccc(-c2ccc(N3CCCC3)nn2)cc1 | 300 µM
COc1ccc(-c2ccc(NN)nn2)cc1 | 235 µM
CCOC(=O)c1cnn(-c2ccc(-c3ccccc3)nn2)c1N | 254 µM
COc1cc(/C=N/Nc2ccc(-c3ccc(Cl)cc3)nn2)cc(OC)c1OC | 255 µM
NNc1ccc(-c2ccccc2)nn1 | 206 µM
COc1ccccc1-c1ccc(NNC(=O)NC2CCCCC2)nn1 | 266 µM
CCOC(=O)c1cnn(-c2ccc(-c3ccc(Cl)cc3)nn2)c1N | 230 µM

SMILES | IC50
O=C(NNc1ccc(-c2ccc(Cl)cc2)nn1)Nc1ccccc1 | 207 µM
Clc1ccc(-c2ccc(-n3ccnc3)nn2)cc1 | 255 µM
CCOC(=O)c1cnn(-c2ccc(-c3ccc(OC)cc3)nn2)c1N | 216 µM
COc1ccc(/C=N/Nc2ccc(-c3ccccc3OC)nn2)c(OC)c1 | 259 µM
NNc1ccc(-c2ccc(Cl)cc2)nn1 | 275 µM
COc1ccccc1-c1ccc(N/N=C/c2ccc(C(F)(F)F)cc2)nn1 | 248 µM
O=C(NNc1ccc(-c2ccc(Cl)cc2)nn1)NC1CCCCC1 | 177 µM
COc1ccccc1-c1ccc(-n2ncc(C#N)c2N)nn1 | 316 µM
COc1ccc(-c2ccc(-n3ncc(C#N)c3N)nn2)cc1 | 260 µM
Cc1cc(C)n(-c2ccc(-c3ccccc3)nn2)n1 | 198 µM
Cc1cc(C)n(-c2ccc(-c3ccc(Cl)cc3)nn2)n1 | 213 µM
FC(F)(F)c1ccc(/C=N/Nc2ccc(-c3ccc(Cl)cc3)nn2)cc1 | 209 µM
COc1ccc(-c2ccc(-n3nc(C)cc3C)nn2)cc1 | 323 µM
c1ccc(-c2ccc(-n3ccnc3)nn2)cc1 | 273 µM
COc1ccc(/C=N/Nc2ccc(-c3ccc(Cl)cc3)nn2)cc1 | 217 µM
COc1ccccc1-c1ccc(N/N=C/c2cc(OC)c(OC)c(OC)c2)nn1 | 221 µM
COc1cc2nc(N3CCN(C(=O)C4COc5ccccc5O4)CC3)nc(N)c2cc1OC (stereo not given) [DOXAZOSIN MESYLATE] | 226 µM
